Experimental data of several laboratories.
Lines come from different studies, so protocols differ.
ERBB2: Receptor tyrosine-protein kinase erbB-2 (ERBB2, Homo sapiens, UniProt P04626)

`CC(C)OC(=O)CNc1cccc(CN(Cc2ccc(-n3cccn3)cc2)S(=O)(=O)c2cccnc2)n1` has an inhibition of 4% (Alpha-2A adrenergic receptor (ADRA2A, Homo sapiens, UniProt P08913); ligand displacement, radioligand; 10 µM).
The remaining binding of `Cc1cc([C@@H](C)Nc2ccccc2C(=O)O)c2nc(N3CCC(F)(F)CC3)c(C#N)c(=O)n2c1` is reported as 100% (Tyrosine-protein kinase ABL1, phosphorylated (ABL1, Homo sapiens, UniProt P00519); binding, competition with immobilised ligand; 1 µM).
`COc1cc(-c2cncc3c2CN(C)Cc2cc(N4CCNCC4)ccc2-3)cc(OC)c1OC` gave a remaining activity of 106% (ERBB2; enzyme activity, inhibitor; 1 µM).
`O=C(O)CNc1cccc(CN(Cc2ccc(-n3cccn3)cc2)S(=O)(=O)c2cccnc2)n1` gave an inhibition of 0% (Carbonic anhydrase 1 (CA1, Homo sapiens, UniProt P00915); enzyme activity, inhibitor; 10 µM).
`CCc1nn(C)c2nc(-c3ccc(C(=O)O)cc3)nc(NCc3ccc(F)cc3)c12` gave an inhibition of 35.7% (cGMP-dependent 3',5'-cyclic phosphodiesterase (PDE2A, Homo sapiens, UniProt O00408); enzyme activity, inhibitor, radiometric; 10 µM).
The remaining binding of `C=CC(=O)N1CCC(COCC(=O)N2CCN(c3nc(-c4cnc(N)nc4C(F)F)nc(N4CCOC[C@@H]4C)n3)CC2)CC1` is reported as 97% (Mitogen-activated protein kinase kinase kinase 2 (MAP3K2, Homo sapiens, UniProt Q9Y2U5); binding, competition with immobilised ligand; 1 µM).
`C=CC(=O)N1CCCN(C(=O)c2cc(Sc3cnc(NC(=O)C4CC4)s3)c(C)cc2OC)C[C@H]1C` gave an inhibition of over 95% (Tyrosine-protein kinase ITK/TSK (ITK, Homo sapiens, UniProt Q08881); enzyme activity, inhibitor; 1 µM).
For `O=C(COP(=O)(O)O)[C@@H](O)[C@H](O)[C@H](O)COP(=O)(O)O`, the ΔTm was -6.2 °C (Son of sevenless homolog 1 (SOS1, Homo sapiens, UniProt Q07889); thermal stability; 5 mM, lysate).
For `CN(C)C/C=C/C(=O)Nc1cc2c(Nc3ccc(F)c(Cl)c3)ncnc2cc1O[C@H]1CCOC1`, the inhibition was about 100% (ERBB2; cell-free assay, competition with immobilised ligand; 10 µM).
`CNc1ncc2c(/C=C/C(=O)N3CCC(OC)CC3)nn(Cc3cccc(C(F)(F)F)c3)c2n1` has a remaining activity of 92% (Tyrosine-protein kinase ABL1 (ABL1, Homo sapiens, UniProt P00519); enzyme activity, inhibitor, radiometric; 1 µM).
